One experiment deals with T1, Interstitial collagenase (Homo sapiens, UniProt P03956).
T1 sequence (P03956 whole entry): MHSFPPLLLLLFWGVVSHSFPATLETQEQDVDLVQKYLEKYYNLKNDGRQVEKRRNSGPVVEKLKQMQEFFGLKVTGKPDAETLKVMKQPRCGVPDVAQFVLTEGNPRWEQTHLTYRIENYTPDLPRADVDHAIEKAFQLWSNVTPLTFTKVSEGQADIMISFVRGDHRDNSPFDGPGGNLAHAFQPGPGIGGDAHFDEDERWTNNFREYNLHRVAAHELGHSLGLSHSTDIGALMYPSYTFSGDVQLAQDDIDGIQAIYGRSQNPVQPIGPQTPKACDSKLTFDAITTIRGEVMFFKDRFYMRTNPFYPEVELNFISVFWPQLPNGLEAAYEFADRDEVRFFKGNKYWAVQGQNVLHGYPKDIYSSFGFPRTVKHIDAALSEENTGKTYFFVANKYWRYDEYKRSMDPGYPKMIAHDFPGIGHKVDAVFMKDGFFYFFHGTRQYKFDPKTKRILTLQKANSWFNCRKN
The experiment is described as follows: In vitro inhibitory activity against full-length human matrix metalloprotease-1.

The target of experiment [1] is T2, Matrix metalloproteinase-14 (Homo sapiens, UniProt P50281). Description: In vitro inhibitory activity against the catalytic domain of human matrix metalloprotease-14. A digest of the protocol:
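E. coli-expressed human MMP-14 catalytic domain, activated by autocatalysis, at 0.3-5 nM. Assay buffer 50 mM HEPES pH 7.0, 10 mM CaCl2, 0.02% PEG 8000, 2% DMSO, 25 °C. […] Fluorescence ex 330/em 405 nm, triplicate. Ki derived from four-parameter logistic IC50 (Horovitz-Levitski).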

In experiment [2] the target is Macrophage metalloelastase (Homo sapiens, UniProt P39900). Description: In Vitro inhibitory activity against the catalytic domain of the matrix metalloprotease-12. A digest of the protocol: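 Human MMP-12 catalytic domain, expressed in E. coli as inclusion bodies, renatured and affinity-purified. FRET assay in 50 mM HEPES/NaOH pH 7.0, 10 mM CaCl2, 0.02% PEG 8000, 2% DMSO, 25 °C. […] Inhibitor at 0.005-15 µM, 30 min preincubation, ex 330/em 405 nm, triplicate. Four-parameter logistic IC50, then Ki by the Horovitz-Levitski method.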

The target in experiment [3] is 72 kDa type IV collagenase (Homo sapiens, UniProt P08253).
The target in the next experiment is Neutrophil collagenase (Homo sapiens, UniProt P22894). Description: Inhibitory activity against matrix metalloprotease-8.
For experiment [4], the target named is Matrix metalloproteinase-9 (Homo sapiens, UniProt P14780). Description: In vitro inhibition of human matrix metalloprotease-9. A digest of the protocol: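 Full-length PMNL pro-gelatinase from human plasma buffy coat, activated with trypsin for 10 min at 37 °C, then trypsin inactivated with TKI. […] Buffer 50 mM HEPES pH 7.0, 10 mM CaCl2, 0.02% PEG 8000, 2% DMSO, 25 °C. Inhibitor 0.005-15 µM, 30 min preincubation, triplicate. Ki from logistic IC50 by the Horovitz-Levitski method.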

For a further experiment, the target named is Collagenase 3 (Homo sapiens, UniProt P45452). Description: In Vitro inhibitory activity against the catalytic domain of the matrix metalloprotease-13.
Experiment [5] addresses T2, Matrix metalloproteinase-14. Description: In vitro inhibitory activity against the ectodomain of the human matrix metalloprotease-14. A digest of the protocol:
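Ectodomain of human MMP-14 (ΔTM) expressed in Pichia pastoris. […] Buffer 50 mM HEPES pH 7.0, 10 mM CaCl2, 0.02% PEG 8000, 2% DMSO, 25 °C. Inhibitor 0.005-15 µM, 30 min preincubation, ex 330/em 405 nm, triplicate. Ki from logistic-fit IC50 by the Horovitz-Levitski method.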

The target is the same in experiment [6]. Description: Inhibition of matrix metalloprotease-14.

pKi: −log10 of the molar value.

From ChEMBL document CHEMBL1134615, “Structure-based design and synthesis of potent matrix metalloproteinase inhibitors derived from a 6H-1,3,4-thiadiazine scaffold” (J Med Chem, 2001) come the findings set out here.

Broadly, the pKi is the negative decadic logarithm of the Ki, by convention in mol/L. Read a high pKi as a small Ki.

Macrophage metalloelastase, sequence (P39900 whole entry, the tested form may be a part): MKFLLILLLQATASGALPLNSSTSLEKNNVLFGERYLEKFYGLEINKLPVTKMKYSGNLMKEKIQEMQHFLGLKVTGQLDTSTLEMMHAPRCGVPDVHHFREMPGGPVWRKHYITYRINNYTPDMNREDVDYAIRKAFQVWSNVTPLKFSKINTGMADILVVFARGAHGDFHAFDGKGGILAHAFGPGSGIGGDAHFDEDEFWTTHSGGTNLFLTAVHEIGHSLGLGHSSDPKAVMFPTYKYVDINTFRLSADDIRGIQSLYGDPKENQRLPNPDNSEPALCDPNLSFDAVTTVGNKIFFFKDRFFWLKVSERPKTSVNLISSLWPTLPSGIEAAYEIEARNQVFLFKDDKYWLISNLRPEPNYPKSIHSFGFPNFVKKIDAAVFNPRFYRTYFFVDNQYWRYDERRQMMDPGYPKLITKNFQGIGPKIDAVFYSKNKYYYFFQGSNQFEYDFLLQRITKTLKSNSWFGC
72 kDa type IV collagenase, sequence (P08253 whole entry): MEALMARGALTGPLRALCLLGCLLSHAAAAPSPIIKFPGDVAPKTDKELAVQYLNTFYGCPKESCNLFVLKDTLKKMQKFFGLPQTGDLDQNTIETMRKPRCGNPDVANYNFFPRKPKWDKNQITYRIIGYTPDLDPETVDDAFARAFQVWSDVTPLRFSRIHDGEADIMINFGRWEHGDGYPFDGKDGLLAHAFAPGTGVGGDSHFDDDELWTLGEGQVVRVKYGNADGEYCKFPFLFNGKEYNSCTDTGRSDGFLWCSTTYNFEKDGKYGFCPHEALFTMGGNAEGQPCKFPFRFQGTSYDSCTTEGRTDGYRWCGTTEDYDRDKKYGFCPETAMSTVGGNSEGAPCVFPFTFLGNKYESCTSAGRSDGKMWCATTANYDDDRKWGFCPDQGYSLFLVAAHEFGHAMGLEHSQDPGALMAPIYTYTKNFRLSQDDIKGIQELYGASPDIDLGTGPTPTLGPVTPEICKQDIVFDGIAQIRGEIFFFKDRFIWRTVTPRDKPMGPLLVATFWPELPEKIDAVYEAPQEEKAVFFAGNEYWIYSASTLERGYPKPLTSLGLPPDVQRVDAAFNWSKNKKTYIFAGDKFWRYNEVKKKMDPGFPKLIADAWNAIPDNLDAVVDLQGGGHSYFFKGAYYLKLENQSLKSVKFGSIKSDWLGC
Neutrophil collagenase, sequence (P22894 whole entry): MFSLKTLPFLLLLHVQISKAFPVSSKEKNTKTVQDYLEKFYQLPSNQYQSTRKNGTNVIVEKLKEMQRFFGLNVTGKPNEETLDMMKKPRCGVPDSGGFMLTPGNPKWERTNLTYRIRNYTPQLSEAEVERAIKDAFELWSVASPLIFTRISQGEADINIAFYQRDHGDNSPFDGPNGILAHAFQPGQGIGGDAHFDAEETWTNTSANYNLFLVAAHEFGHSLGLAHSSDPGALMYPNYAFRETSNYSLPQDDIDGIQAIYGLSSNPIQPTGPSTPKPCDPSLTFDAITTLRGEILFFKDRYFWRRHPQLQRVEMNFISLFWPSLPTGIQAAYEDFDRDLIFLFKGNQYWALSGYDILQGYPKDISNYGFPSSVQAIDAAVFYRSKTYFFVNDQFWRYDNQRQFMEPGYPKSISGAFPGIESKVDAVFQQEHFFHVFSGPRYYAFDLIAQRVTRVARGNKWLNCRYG
Matrix metalloproteinase-9, sequence (P14780 whole entry): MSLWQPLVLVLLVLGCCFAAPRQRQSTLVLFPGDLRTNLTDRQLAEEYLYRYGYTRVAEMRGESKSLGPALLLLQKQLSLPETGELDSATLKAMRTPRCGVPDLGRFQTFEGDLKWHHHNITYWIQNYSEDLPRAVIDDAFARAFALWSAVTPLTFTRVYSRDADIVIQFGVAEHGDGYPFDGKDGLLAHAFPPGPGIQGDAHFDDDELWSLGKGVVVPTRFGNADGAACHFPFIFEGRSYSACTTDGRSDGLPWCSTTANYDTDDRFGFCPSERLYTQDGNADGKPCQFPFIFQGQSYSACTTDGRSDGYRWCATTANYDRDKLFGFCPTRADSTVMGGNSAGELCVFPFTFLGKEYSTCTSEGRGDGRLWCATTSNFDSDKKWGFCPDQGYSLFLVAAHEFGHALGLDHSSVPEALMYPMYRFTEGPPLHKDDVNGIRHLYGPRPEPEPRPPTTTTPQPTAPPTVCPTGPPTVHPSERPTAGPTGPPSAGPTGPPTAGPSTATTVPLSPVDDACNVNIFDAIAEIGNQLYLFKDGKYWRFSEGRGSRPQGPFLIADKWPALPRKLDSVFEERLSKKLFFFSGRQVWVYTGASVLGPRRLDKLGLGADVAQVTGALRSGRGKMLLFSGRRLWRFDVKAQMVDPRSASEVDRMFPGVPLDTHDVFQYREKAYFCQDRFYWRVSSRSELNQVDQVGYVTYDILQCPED

As for `C[C@H](NS(=O)(=O)c1ccccc1)C(=O)NC1=NN=C(c2ccc(Cl)s2)CS1`, the pKi on Interstitial collagenase is 6.35; in [1] it was 6.49; in [2], 6.62; in [3] it was 5.73; at Neutrophil collagenase it was 6.74; in [4], 6.77. Also, the values for the pKi (on Collagenase 3; in experiment [5]) were 6.33 and 6.70, respectively.
Take `CC(C)[C@@H](NS(=O)(=O)c1ccccc1)C(=O)NC1=NN=C(c2ccc(Cl)cc2)CS1`: the pKi at Interstitial collagenase was 6.26; in experiment [1] it was 6.23; in [2], 6.46; in [3], 6.07; at Neutrophil collagenase, 5.36; in [4], under 4.82. Further, the pKi was under 4.82 at Collagenase 3 and 6.48 in [5].
`Cc1ccc(C2=NN=C(NC(=O)[C@@H](C)NS(=O)(=O)c3ccccc3)SC2)cc1`: the negative-log Ki (pKi) on Interstitial collagenase was 6.34; in experiment [1], 6.54; in [2], 7.05; in experiment [3], 6.36; at Neutrophil collagenase, 6.66; in experiment [4], 6.68. Further, the figures for the pKi (on Collagenase 3; in experiment [5]) were 6.49 and 6.82, respectively.
In the case of `C[C@H](NS(=O)(=O)c1ccccc1)C(=O)NC1=NN=C(c2ccc(Cl)cc2)CS1`, the pKi on Interstitial collagenase was 6.19; in [1] it was 7.00; in experiment [2], 6.28; in experiment [3], 6.85; on Neutrophil collagenase it was 6.14; in experiment [4] it was 7.22. Besides, the negative-log Ki (pKi) on Collagenase 3 is 6.74; in experiment [5], 6.68.
In the case of `C[C@@H](NS(=O)(=O)c1ccccc1)C(=O)NC1=NN=C(c2ccc(F)cc2)CS1`, the pKi on Interstitial collagenase is 6.20; in [1] it was 6.41; in [2], 6.46; in [3] it was 6.47; in [4] it was 7.30; on Collagenase 3, 6.52. In [5], this compound showed a pKi of 6.48.
Take `C[C@H](NS(=O)(=O)c1ccccc1)C(=O)NC1=NN=C(c2ccc(C(F)(F)F)cc2)CS1`: the pKi is 6.37 on Interstitial collagenase; 6.24 in experiment [1]; 6.52 in [2]; 6.59 at Neutrophil collagenase; 6.62 in experiment [4]; 6.24 on Collagenase 3. The same compound showed a pKi in experiment [5] of 6.41.
On to `C[C@H](NS(=O)(=O)c1ccccc1)C(=O)NC1=NN=C(C23CC4CC(CC(C4)C2)C3)CS1`, for which the pKi in experiment [1] was 5.51; in [2], 6.39; in experiment [3], under 4.82; at Neutrophil collagenase, under 4.82; in experiment [4], under 4.82; on Collagenase 3, under 4.82.
Consider `Cc1ccc(C2=NN=C(NC(=O)[C@H](C)NS(=O)(=O)c3ccccc3)SC2)cc1`, for which the negative-log Ki (pKi) in experiment [1] is 6.42; in [2] it was 6.96; in experiment [3] it was 6.39; at Neutrophil collagenase, 6.52; in experiment [4], 6.80; on Collagenase 3, 6.21.
Take `C[C@H](NS(=O)(=O)c1ccccc1)C(=O)NC1=NN=C(c2ccc([N+](=O)[O-])cc2)CS1`: the negative-log Ki (pKi) at Interstitial collagenase was 6.59; in [1], 6.54; in experiment [2], 6.55; in [3], 6.52; on Neutrophil collagenase, 6.77; in [4], 6.89. Also, the pKi on Collagenase 3 is 6.59.
In the case of `C[C@H](NS(=O)(=O)c1ccccc1)C(=O)NC1=NN=C(c2ccc(F)cc2)CS1`, the pKi is 6.36 on Interstitial collagenase; 6.36 in [1]; 6.55 in experiment [2]; 6.35 in [3]; 6.80 in experiment [4]; 6.19 at Collagenase 3.
Regarding `COc1ccc(C2=NN=C(NC(=O)[C@H](C)NS(=O)(=O)c3ccccc3)SC2)cc1`, the pKi was 6.24 on Interstitial collagenase; 6.23 in experiment [1]; 6.47 in experiment [2]; 6.74 at Neutrophil collagenase; 6.49 in experiment [4]; 5.88 at Collagenase 3.
Take `C[C@H](NS(=O)(=O)c1ccccc1)C(=O)NC1=NN=C(c2ccc(C#N)cc2)CS1`: the pKi on Interstitial collagenase is 6.41; in experiment [2] it was 6.43; in [3], 6.62; at Neutrophil collagenase, 6.66; in experiment [4], 7.10; at Collagenase 3, 6.60. Besides, the negative-log Ki (pKi) in [6] was 6.62; in experiment [5], 6.40.
For the compound `C[C@@H](NS(=O)(=O)c1ccccc1)C(=O)NC1=NN=C(c2ccc(Cl)cc2)CS1`, the pKi is 6.68 on Interstitial collagenase; 6.49 in experiment [2]; 6.30 in experiment [3]; 6.82 on Neutrophil collagenase; 7.10 in experiment [4]; 6.85 on Collagenase 3. Further, the pKi in [6] is 7.30; in [5] it was 6.68.
For `C[C@H](NS(=O)(=O)c1cccs1)C(=O)NC1=NN=C(c2ccc(Cl)cc2)CS1`, the negative logarithm of the Ki (pKi) was 6.60 in experiment [1]; 6.44 in experiment [2]; 6.26 in experiment [3]; 7.22 on Neutrophil collagenase; 6.10 in experiment [4]; 5.42 on Collagenase 3.
For `CC(C)(NS(=O)(=O)c1ccccc1)C(=O)NC1=NN=C(c2ccc(Cl)cc2)CS1`, the pKi on Interstitial collagenase was 6.52; in experiment [1], 6.82; in experiment [2] it was 6.70; in experiment [3], 7.10; at Neutrophil collagenase, 6.32; in [4], 7.05. Also, the pKi is 6.74 on Collagenase 3 and 6.96 in experiment [5].
In the case of `C[C@H](NS(=O)(=O)c1ccccc1)C(=O)NC1=NN=C(c2ccc(Br)cc2)CS1`, the pKi in [2] was 6.36; in experiment [3] it was 6.57; at Neutrophil collagenase, 6.96; in experiment [4], 6.80; on Collagenase 3 it was 6.43; in experiment [6], 6.47.
Consider `CC(C)[C@H](NS(=O)(=O)c1ccccc1)C(=O)NC1=NN=C(c2ccc(Cl)cc2)CS1`, for which the pKi in [1] was 6.13; in experiment [2], 6.42; in experiment [3], 6.06; on Neutrophil collagenase it was 6.11; in experiment [4] it was 6.70; at Collagenase 3 it was under 4.82.
For `C[C@@H](NS(=O)(=O)c1ccccc1)C(=O)NC1=NN=C(c2ccc(Br)cc2)CS1`, the pKi is 6.38 on Interstitial collagenase; 6.47 in experiment [2]; 6.82 in experiment [3]; 6.68 at Neutrophil collagenase; 7.40 in experiment [4]; 6.89 on Collagenase 3. In addition, the pKi in experiment [6] is 6.70; in [5], 6.74.
As for `C[C@H](NS(=O)(=O)Cc1ccccc1)C(=O)NC1=NN=C(c2ccc(Cl)cc2)CS1`, the pKi on Interstitial collagenase is 6.44; in [1], 6.72; in [2], 6.32; in experiment [3], 7.05; at Neutrophil collagenase, 6.70; in experiment [4], 7.40. For the same compound, the values for the negative-log Ki (pKi) (on Collagenase 3; in experiment [5]) were 6.92 and 6.74, respectively.
Consider `C[C@@H](NS(=O)(=O)c1ccccc1)C(=O)NC1=NN=C(c2ccc(C#N)cc2)CS1`, for which the pKi on Interstitial collagenase is 6.40; in experiment [2], 6.44; in [3], 6.68; at Neutrophil collagenase it was 6.64; in [4], 7.10; at Collagenase 3, 6.68. Besides, the pKi is 6.62 in [6] and 6.40 in [5].
